Laboratory results: PubChem BioAssay AID504392 (Broad Institute, 2011)
The source made the active and inactive calls.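 Rule for the calls: active = fitted curve rising past 10% caspase activation at or below the top valid dose; inactive = activity opposite to the expected rise, or the rest.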

experiment: apoptosis induction in mouse embryonic fibroblasts – cell-based, wild-type MEF, caspase luminescence, dry powder, set 2, counter-screen for Bcl2-A1 inhibitor project, dose response (AID 504392); settings: CaspaseGlo luminescence, 3 h; series mostly up to 35 µM; caspase activation: at the top concentration
How it was run: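 Material: unprimed wild-type MEF cells; amount: 2500 cells per well; read-out basis: caspase activation; doses: pin-transferred compound; medium: RPMI-1640 growth medium with 10% FBS; timing: 3 h compound at 37 °C, 1 h reagent at RT; signal: CaspaseGlo luminescence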

Row | Structure (SMILES) | caspase activation
1 | CCSc1c([N+](=O)[O-])c(=O)oc2ccccc12 | -0.856% (inactive)
2 | O=c1oc2ccccc2c(Cl)c1[N+](=O)[O-] | -2.49% (inactive)
3 | Cn1c(=O)c([N+](=O)[O-])c(Nc2ccc(Cl)cc2)c2ccccc21 | 0.621% (inactive)
4 | O=c1oc2ccccc2c(N2CCCCC2)c1[N+](=O)[O-] | -1.15% (inactive)
5 | Cc1ccc(Sc2c([N+](=O)[O-])c(=O)oc3ccccc23)cc1 | -1.99% (inactive)
6 | Cc1ccc(Sc2c([N+](=O)[O-])cnc3ccccc23)cc1 | 0.971% (inactive)
7 | Cc1ccc(Sc2c([N+](=O)[O-])c(=O)n(C)c3ccccc23)cc1 | 1.94% (inactive)
8 | CCOC(=O)N1CCN(c2c([N+](=O)[O-])c(=O)n(C)c3ccccc23)CC1 | 0.376% (inactive)
9 | CN1C(=O)C(C)(C)N(Cc2ccccc2)c2ccccc21 | -0.09% (inactive)
10 | Cn1c(=O)c([N+](=O)[O-])c(Oc2ccccc2)c2ccccc21 | 0.176% (inactive)
11 | CCOCCCNc1c([N+](=O)[O-])c(=O)n(C)c2ccccc12 | -0.369% (inactive)
12 | O=c1oc2ccccc2c(Sc2ccccc2)c1[N+](=O)[O-] | -2.63% (inactive)
13 | Cc1ccc(Nc2c([N+](=O)[O-])c(=O)n(C)c3ccccc23)cc1 | 0.135% (inactive)
14 | O=[N+]([O-])c1cnc2ccccc2c1Sc1ccccc1 | -0.231% (inactive)
15 | O=C(Oc1cccc(/C=N/Nc2nc(Nc3ccccc3)nc(N3CCOCC3)n2)c1)c1ccco1 | 0.185% (inactive)
16 | Cn1c(=O)c([N+](=O)[O-])c(-n2cnc3ccccc32)c2ccccc21 | 2.49% (inactive)
17 | O=c1oc2ccccc2c(Nc2cc(Cl)cc(Cl)c2)c1[N+](=O)[O-] | -0.747% (inactive)
18 | Cc1ccc(Nc2c([N+](=O)[O-])c(=O)oc3ccccc23)cc1 | 0.158% (inactive)
19 | Cn1c(=O)c([N+](=O)[O-])c(Cl)c2ccccc21 | -0.325% (inactive)
20 | Cc1ccc(Sc2cc(=O)n(C)c3ccccc23)cc1 | -2.63% (inactive)
